Test results reported in ChEMBL document CHEMBL2034845, “Synthesis and in vitro characterization of trans- and cis-[(18)F]-4-methylbenzyl 4-[(pyrimidin-2-ylamino)methyl]-3-fluoropiperidine-1-carboxylates as new potential PET radiotracer candidates for the NR2B subtype N-methyl-D-aspartate receptor” (Eur J Med Chem, 2012).

Legend:
Cerebellum = experiment: Drug uptake in Sprague-Dawley rat cerebellum at 8 nM after 90 mins by autoradiography analysis; assay type: ADME, tissue-based; conditions: 1.5 h, 0.008 µM
Hippocampus = experiment: Drug uptake in Sprague-Dawley rat hippocampus at 8 nM after 90 mins by autoradiography analysis; assay type: ADME, tissue-based; conditions: 1.5 h, 0.008 µM
[1] = Drug uptake in Sprague-Dawley rat forebrain at 8 nM after 90 mins by autoradiography analysis; conditions: 1.5 h, 0.008 µM
Striatum = experiment: Binding to Sprague-Dawley rat striatum sections at 8 nM after 90 mins by autoradiography analysis; conditions: in vitro, 1.5 h, 0.008 µM
Brain = experiment: Drug uptake in Sprague-Dawley rat brain at 8 nM after 90 mins by autoradiography analysis in presence of 10 uM Ro 256981; assay type: ADME, tissue-based; conditions: 1.5 h, 0.008 µM
[2] = molecular target: T1, Glutamate receptor ionotropic, NMDA 2B (Rattus norvegicus, UniProt Q00960); experiment: Binding affinity to NMDAR NR2B in Sprague-Dawley rat brain hippocampus; assay type: tissue-based
T1 sequence (Q00960 whole entry): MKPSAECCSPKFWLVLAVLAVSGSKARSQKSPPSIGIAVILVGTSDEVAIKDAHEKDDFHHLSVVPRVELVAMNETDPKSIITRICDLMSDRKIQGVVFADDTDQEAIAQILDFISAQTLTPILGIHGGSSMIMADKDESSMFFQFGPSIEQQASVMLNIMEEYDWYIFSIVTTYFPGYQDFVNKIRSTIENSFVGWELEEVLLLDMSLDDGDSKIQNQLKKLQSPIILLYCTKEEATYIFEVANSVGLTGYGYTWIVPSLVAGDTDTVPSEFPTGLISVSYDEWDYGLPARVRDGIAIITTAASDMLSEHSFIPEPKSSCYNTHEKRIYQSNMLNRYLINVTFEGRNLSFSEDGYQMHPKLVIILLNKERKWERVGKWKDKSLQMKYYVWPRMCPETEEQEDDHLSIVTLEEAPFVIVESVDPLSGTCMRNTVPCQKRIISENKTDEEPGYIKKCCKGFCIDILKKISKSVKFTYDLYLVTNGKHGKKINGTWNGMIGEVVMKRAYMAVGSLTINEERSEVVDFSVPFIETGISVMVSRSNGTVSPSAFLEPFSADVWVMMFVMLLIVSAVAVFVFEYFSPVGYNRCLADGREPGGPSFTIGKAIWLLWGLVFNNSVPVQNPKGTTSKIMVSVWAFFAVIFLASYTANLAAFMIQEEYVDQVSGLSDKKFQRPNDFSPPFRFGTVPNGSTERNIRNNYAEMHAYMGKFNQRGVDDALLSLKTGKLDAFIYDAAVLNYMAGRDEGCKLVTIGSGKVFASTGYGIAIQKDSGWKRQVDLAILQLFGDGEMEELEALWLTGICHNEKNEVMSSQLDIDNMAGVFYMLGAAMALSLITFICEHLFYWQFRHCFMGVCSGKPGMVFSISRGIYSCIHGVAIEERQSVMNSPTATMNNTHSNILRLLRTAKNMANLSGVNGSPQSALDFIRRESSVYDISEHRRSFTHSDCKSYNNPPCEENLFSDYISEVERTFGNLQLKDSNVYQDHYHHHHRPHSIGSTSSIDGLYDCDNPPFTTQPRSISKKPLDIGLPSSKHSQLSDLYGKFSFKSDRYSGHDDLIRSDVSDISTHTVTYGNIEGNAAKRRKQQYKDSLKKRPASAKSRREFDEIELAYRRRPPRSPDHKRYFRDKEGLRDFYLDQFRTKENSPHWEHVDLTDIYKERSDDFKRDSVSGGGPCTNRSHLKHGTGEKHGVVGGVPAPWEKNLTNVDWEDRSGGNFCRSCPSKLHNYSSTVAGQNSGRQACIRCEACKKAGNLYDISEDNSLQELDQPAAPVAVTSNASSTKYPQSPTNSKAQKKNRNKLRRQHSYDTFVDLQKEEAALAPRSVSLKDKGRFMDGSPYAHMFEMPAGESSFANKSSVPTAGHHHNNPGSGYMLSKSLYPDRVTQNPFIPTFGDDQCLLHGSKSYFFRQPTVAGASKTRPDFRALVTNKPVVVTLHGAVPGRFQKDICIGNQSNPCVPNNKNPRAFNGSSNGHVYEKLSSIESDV
Method in brief: (§1)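 Saturation binding on mounted rat brain tissue sections. Sections were pre-incubated twice for 10 min at r.t. in 50 mM Tris-HCl pH 7.4 with 10 mM EDTA, then exposed to free [18F] ligand at 0.15–48 nM. Washes were 5, 5 and 15 min in 50 mM Tris-HCl pH 7.4 at 4 °C, followed by a cold distilled-water dip and drying on a hot plate. Autoradiographic optical densities (DLU/mm²) were converted with spiked brain-homogenate standards. Specific binding was taken as total minus nonspecific for each region. Kd and Bmax were obtained from Scatchard plots.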

[3] = molecular target: T1, Glutamate receptor ionotropic, NMDA 2B; experiment: Binding affinity to NMDAR NR2B in Sprague-Dawley rat brain thalamus; assay type: tissue-based; method in brief: as §1
[4] = molecular target: T1, Glutamate receptor ionotropic, NMDA 2B; experiment: Binding affinity to NMDAR NR2B in Sprague-Dawley rat brain cortex; assay type: tissue-based; method in brief: as §1
Thalamus = experiment: Drug uptake in Sprague-Dawley rat thalamus at 8 nM after 90 mins by autoradiography analysis; assay type: ADME, tissue-based; conditions: 1.5 h, 0.008 µM
Nucleic Acid = experiment: Ratio of drug uptake in […] in Sprague-Dawley rat at 8 nM after 90 mins by autoradiography analysis; assay type: ADME, tissue-based; conditions: 1.5 h, 0.008 µM
[5] = molecular target: T1, Glutamate receptor ionotropic, NMDA 2B; experiment: Binding affinity to NMDAR NR2B in Sprague-Dawley rat brain olfactory tubercle; assay type: tissue-based; method in brief: as §1
[6] = Lipophilicity, log D of the compound in octanol-[…] at 10 uM after 40 mins by shake flask method; assay type: physicochemical
Method in brief: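 Shake-flask method. Tubes held 1 mL octanol and 1 mL […] buffer plus [18F] tracer, were stirred for 40 min and centrifuged for 5 min. Two 100 µL aliquots from each phase were gamma-counted. logD7.4 was calculated from the ratio of octanol to aqueous radioactivity. Four tubes were used.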

Cortex = experiment: Drug uptake in Sprague-Dawley rat cortex at 8 nM after 90 mins by autoradiography analysis; assay type: ADME, tissue-based; conditions: 1.5 h, 0.008 µM
[7] = molecular target: T1, Glutamate receptor ionotropic, NMDA 2B; experiment: Binding affinity to NMDAR NR2B in Sprague-Dawley rat brain striatum; assay type: tissue-based; method in brief: as §1
[8] = Drug uptake in Sprague-Dawley rat olfactory tubercle at 8 nM after 90 mins by autoradiography analysis; assay type: ADME, tissue-based; conditions: 1.5 h, 0.008 µM
[9] = molecular target: Glutamate receptor ionotropic, NMDA 2B (Rattus norvegicus) (UniProt Q00960); experiment: Ratio of Bmax to Kd at NMDAR NR2B in Sprague-Dawley rat brain olfactory tubercle; assay type: tissue-based; conditions: tested as the 18F-labelled form
Chain of Glutamate receptor ionotropic, NMDA 2B (Rattus norvegicus) (Q00960 27-1482 limits assumed): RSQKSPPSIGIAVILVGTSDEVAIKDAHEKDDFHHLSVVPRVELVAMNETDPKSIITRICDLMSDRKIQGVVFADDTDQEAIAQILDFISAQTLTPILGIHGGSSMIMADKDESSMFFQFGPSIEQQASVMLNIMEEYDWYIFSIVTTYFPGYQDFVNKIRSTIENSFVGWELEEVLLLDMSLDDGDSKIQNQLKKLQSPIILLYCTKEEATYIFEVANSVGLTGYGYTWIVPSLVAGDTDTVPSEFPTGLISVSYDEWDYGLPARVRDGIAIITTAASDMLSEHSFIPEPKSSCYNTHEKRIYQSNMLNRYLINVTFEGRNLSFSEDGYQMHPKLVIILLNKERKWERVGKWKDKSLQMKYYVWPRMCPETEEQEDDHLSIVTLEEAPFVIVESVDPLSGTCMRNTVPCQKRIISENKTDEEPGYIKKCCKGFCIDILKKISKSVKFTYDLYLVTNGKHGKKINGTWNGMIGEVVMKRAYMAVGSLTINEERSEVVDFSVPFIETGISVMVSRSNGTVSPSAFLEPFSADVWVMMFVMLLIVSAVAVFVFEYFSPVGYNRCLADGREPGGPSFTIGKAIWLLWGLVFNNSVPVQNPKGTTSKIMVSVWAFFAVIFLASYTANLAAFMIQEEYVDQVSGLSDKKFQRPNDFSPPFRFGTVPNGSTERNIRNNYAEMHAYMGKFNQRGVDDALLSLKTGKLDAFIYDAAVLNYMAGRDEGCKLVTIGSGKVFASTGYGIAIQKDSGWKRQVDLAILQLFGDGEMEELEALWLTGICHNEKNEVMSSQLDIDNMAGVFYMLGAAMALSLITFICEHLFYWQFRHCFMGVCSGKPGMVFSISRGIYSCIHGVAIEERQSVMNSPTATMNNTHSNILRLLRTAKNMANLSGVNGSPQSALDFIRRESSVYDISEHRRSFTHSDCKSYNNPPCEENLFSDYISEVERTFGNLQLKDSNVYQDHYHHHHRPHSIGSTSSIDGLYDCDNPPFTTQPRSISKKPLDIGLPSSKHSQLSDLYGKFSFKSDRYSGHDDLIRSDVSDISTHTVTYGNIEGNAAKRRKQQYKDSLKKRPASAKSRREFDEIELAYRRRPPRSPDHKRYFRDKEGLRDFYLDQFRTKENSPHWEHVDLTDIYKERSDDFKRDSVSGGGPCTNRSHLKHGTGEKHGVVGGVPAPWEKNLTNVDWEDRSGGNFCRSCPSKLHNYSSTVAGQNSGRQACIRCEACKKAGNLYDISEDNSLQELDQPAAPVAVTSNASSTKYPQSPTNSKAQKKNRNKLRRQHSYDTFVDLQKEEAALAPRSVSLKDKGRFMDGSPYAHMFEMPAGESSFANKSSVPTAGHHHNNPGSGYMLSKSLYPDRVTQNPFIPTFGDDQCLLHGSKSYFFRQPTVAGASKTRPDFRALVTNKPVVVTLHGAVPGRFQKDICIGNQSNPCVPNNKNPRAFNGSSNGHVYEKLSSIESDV
Method in brief: (§2)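 Bmax/Kd ratio for each brain region. Bmax and Kd came from Scatchard analysis of specific autoradiographic binding on rat brain sections. Free [18F] ligand ran from 0.15 to 48 nM, with Tris-HCl pH 7.4 pre-incubation and cold washes. Radioactivity was calibrated against spiked tissue-homogenate standards.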

[10] = molecular target: Glutamate receptor ionotropic, NMDA 2B (Rattus norvegicus) (UniProt Q00960); experiment: Ratio of Bmax to Kd at NMDAR NR2B in Sprague-Dawley rat brain thalamus; assay type: tissue-based; conditions: tested as the 18F-labelled form; method in brief: as §2
[11] = molecular target: Glutamate receptor ionotropic, NMDA 2B (Rattus norvegicus) (UniProt Q00960); experiment: Binding affinity to NMDAR NR2B in Sprague-Dawley rat brain cortex assessed per mg of protein; assay type: tissue-based; conditions: tested as the 18F-labelled form; method in brief: as §1
[12] = molecular target: Glutamate receptor ionotropic, NMDA 2B (Rattus norvegicus) (UniProt Q00960); experiment: Binding affinity to NMDAR NR2B in Sprague-Dawley rat brain striatum assessed per mg of protein; assay type: tissue-based; conditions: tested as the 18F-labelled form; method in brief: as §1
[13] = molecular target: Glutamate receptor ionotropic, NMDA 2B (Rattus norvegicus) (UniProt Q00960); experiment: Ratio of Bmax to Kd at NMDAR NR2B in Sprague-Dawley rat brain hippocampus; assay type: tissue-based; conditions: tested as the 18F-labelled form; method in brief: as §2
[14] = molecular target: Glutamate receptor ionotropic, NMDA 2B (Rattus norvegicus) (UniProt Q00960); experiment: Binding affinity to NMDAR NR2B in Sprague-Dawley rat brain thalamus assessed per mg of protein; assay type: tissue-based; conditions: tested as the 18F-labelled form; method in brief: as §1
[15] = molecular target: Glutamate receptor ionotropic, NMDA 2B (Rattus norvegicus) (UniProt Q00960); experiment: Binding affinity to NMDAR NR2B in Sprague-Dawley rat brain olfactory tubercle assessed per mg of protein; assay type: tissue-based; conditions: tested as the 18F-labelled form; method in brief: as §1
[16] = molecular target: Glutamate receptor ionotropic, NMDA 2B (Rattus norvegicus) (UniProt Q00960); experiment: Ratio of Bmax to Kd at NMDAR NR2B in Sprague-Dawley rat brain striatum; assay type: tissue-based; conditions: tested as the 18F-labelled form; method in brief: as §2
[17] = molecular target: Glutamate receptor ionotropic, NMDA 2B (Rattus norvegicus) (UniProt Q00960); experiment: Binding affinity to NMDAR NR2B in Sprague-Dawley rat brain hippocampus assessed per mg of protein; assay type: tissue-based; conditions: tested as the 18F-labelled form; method in brief: as §1
[18] = molecular target: Glutamate receptor ionotropic, NMDA 2B (Rattus norvegicus) (UniProt Q00960); experiment: Ratio of Bmax to Kd at NMDAR NR2B in Sprague-Dawley rat brain cortex; conditions: tested as the 18F-labelled form; method in brief: as §2

| Drug uptake (Cerebellum) | Drug uptake (Hippocampus) | Drug uptake [1] | Drug uptake (Striatum) | Drug uptake (Brain) | Kd [2] | Kd [3] | Kd [4] | Drug uptake (Thalamus) | Ratio (Nucleic Acid) | Kd [5] | logD at 40 min, 10 µM [6] | Drug uptake (Cortex) | Kd [7] | Drug uptake [8] | Ratio [9] | Ratio [10] | Bmax [11] | Bmax [12] | Ratio [13] | SMILES | also measured |
| --- | --- | --- | --- | --- | --- | --- | --- | --- | --- | --- | --- | --- | --- | --- | --- | --- | --- | --- | --- | --- | --- |
| Not Active | 91% | Active | Active | Not Active | 9.1 nM | 15.2 nM | 9.8 nM | 76% | 12.1 | 5.9 nM | 2.8 | Active | 9.3 nM | Not Active |  |  |  |  |  | Cc1ccc(COC(=O)N2CC[C@H](CNc3ncccn3)[C@H]([18F])C2)cc1 (racemic) |  |
| Not Active | 84% | Active | Active | Not Active | 7.1 nM | 5.4 nM | 3.2 nM | 62% | 6.4 | 1.9 nM | 2.66 | Active | 5.1 nM | Not Active |  |  |  |  |  | Cc1ccc(COC(=O)N2CC[C@@H](CNc3ncccn3)[C@H]([18F])C2)cc1 (racemic) |  |
|  |  |  |  |  |  |  |  |  |  |  |  |  |  |  | 37 | 17 | 0.77 pmol | 1.05 pmol | 22 | Cc1ccc(COC(=O)N2CC[C@@H](CNc3ncccn3)[C@H](F)C2)cc1 (racemic) | Bmax [14]: 0.86 pmol; Bmax [15]: 0.69 pmol; Ratio [16]: 21; Bmax [17]: 1.58 pmol; Ratio [18]: 25 |
|  |  |  |  |  |  |  |  |  |  |  |  |  |  |  | 18 | 8 | 1.5 pmol | 1.41 pmol | 19 | Cc1ccc(COC(=O)N2CC[C@H](CNc3ncccn3)[C@H](F)C2)cc1 (racemic) | Bmax [14]: 1.12 pmol; Bmax [15]: 1.05 pmol; Ratio [16]: 15; Bmax [17]: 1.65 pmol; Ratio [18]: 15 |
